Assay results as given in ChEMBL document CHEMBL6115053, “Optimization and Characterization of N-Acetamide Indoles as Antimalarials That Target PfATP4” (J Med Chem, 2025).
pEC50, pIC50: −log10 of the molar value. In brackets after ≈: the same amount, converted by molar mass. Activity calls are given as the source filed them. The calls are words filed in the database; no cut-off is given here.

How the values were obtained:
Plasmodium falciparum [1] = experiment: Antimalarial activity against Plasmodium falciparum NF54 infected assessed as inhibition of female gamete formation incubated for 48 hrs by automated bright field microscopic analysis; type: functional, organism-based; settings: NF54, 48 h
[2] = Metabolic stability in human liver microsome assessed as intrinsic clearance; type: ADME; settings: microsomes
Plasmodium falciparum [3] = experiment: Antiplasmodial activity against Plasmodium falciparum 3D7 infected in RBC assessed as reduction in deoxythymidine triphosphate level at 5 nM incubated for 5 hrs by LC-MS analysis; type: functional, organism-based
Plasmodium falciparum [4] = experiment: Antiplasmodial activity against wild type Plasmodium falciparum 3D7 incubated for 48 hrs; type: functional, organism-based; settings: 3D7, 48 h
Plasmodium falciparum [5] = experiment: Antiplasmodial activity against multidrug resistant Plasmodium falciparum 7G8 incubated for 48 hrs by SYBR staining based fluorometer assay; type: functional, organism-based; settings: 7G8, 48 h
Plasmodium falciparum [6] = experiment: Antiplasmodial activity against Plasmodium falciparum 3D7 infected in RBC assessed as reduction in nucleotide level at 5 nM incubated for 5 hrs by LC-MS analysis; type: functional, organism-based
[7] = Metabolic stability in rat hepatocyte […] assessed as intrinsic clearance measured per 10^6 cells; type: ADME, cell-based; settings: hepatocytes
Plasmodium falciparum [8] = experiment: Antiplasmodial activity against multidrug resistant Plasmodium falciparum W2mef incubated for 48 hrs by SYBR staining based fluorometer assay; type: functional, organism-based
Plasmodium falciparum [9] = experiment: Antiplasmodial activity against Plasmodium falciparum 3D7 infected in RBC assessed as reduction in deoxythymidine diphosphate level at 5 nM incubated for 5 hrs by LC-MS analysis; type: functional, organism-based
HepG2 [10] = experiment: (§1) Cytotoxicity against human HepG2 cells assessed as inhibition of cell growth incubated for 48 hrs by celltiterglo assay; type: toxicity, cell-based; settings: hepg2, 48 h
[11] = Lipophilicity, logD of compound at pH 7.4 by shake-flask method; type: physicochemical; settings: buffer
Plasmodium falciparum [12] = experiment: Antiplasmodial activity against multi-drug resistant Plasmodium falciparum Dd2; type: functional, organism-based
Plasmodium falciparum [13] = experiment: Antiplasmodial activity against Plasmodium falciparum 3D7 infected in RBC assessed as reduction in deoxycytidine monophosphate level at 5 nM incubated for 5 hrs by LC-MS analysis; type: functional, organism-based
Plasmodium falciparum [14] = experiment: Antiplasmodial activity against multidrug resistant Plasmodium falciparum Cam3.1 incubated for 48 hrs by SYBR staining based fluorometer assay; type: functional, organism-based; settings: Cam3.1, 48 h
Plasmodium falciparum [15] = experiment: Antimalarial activity against Plasmodium falciparum NF54 infected assessed as inhibition of male gamete formation incubated for 48 hrs by automated bright field microscopic analysis; type: functional, organism-based; settings: NF54, 48 h
[16] = Metabolic stability in mouse liver microsome assessed as intrinsic clearance; type: ADME; settings: microsomes
Plasmodium falciparum [17] = experiment: Antiplasmodial activity against asexual Plasmodium falciparum 3D7 infected in human […] cells assessed as reduction in parasite growth measured for 72 hrs by LDH assay; type: functional, organism-based; settings: 3D7, 72 h
[18] = Aqueous solubility in PBS buffer at pH 7.4; type: physicochemical
Plasmodium knowlesi = experiment: Antiplasmodial activity against wild type Plasmodium knowlesi YH1 incubated for 30 hrs by SYBR staining based flow cytometry assay; type: functional, organism-based; settings: YH1, 30 h
Plasmodium falciparum [19] = experiment: Antiplasmodial activity against Plasmodium falciparum 3D7 infected in RBC assessed as reduction in pyrimidine-deoxyribonucleotides level at 5 nM incubated for 5 hrs by LC-MS analysis; type: functional, organism-based
[20] = as §1; type: toxicity, cell-based; settings: HepG2 cells
Plasmodium falciparum [21] = experiment: Antiplasmodial activity against N-(2,6-difluorophenyl)-2-(6-(5-methyl-1,3,4-oxadiazol-2-yl)-1H-indol-1-yl)acetamide-resistant Plasmodium falciparum Dd2 harboring plasmodium falciparum ATP4 F156L mutant by SYBR green staining based analysis; type: functional, organism-based
Plasmodium falciparum [22] = experiment: Antimalarial activity against trophozoite stage Plasmodium falciparum 3D7 at 10 times EC50 incubated for 48 hrs by SYBR Green dye based analysis; type: functional, organism-based
Plasmodium falciparum [23] = experiment: Antiplasmodial activity against N-(2,6-difluorophenyl)-2-(6-(5-methyl-1,3,4-oxadiazol-2-yl)-1H-indol-1-yl)acetamide-resistant Plasmodium falciparum Dd2 harboring plasmodium falciparum ATP4 D425E mutant by SYBR green staining based analysis; type: functional, organism-based
Plasmodium falciparum [24] = experiment: Antiplasmodial activity against multidrug-resistant Plasmodium falciparum Dd2 harboring plasmodium falciparum ATP4 I398F/P990R/D1247Y mutant by SYBR green staining based analysis; type: functional, organism-based
Plasmodium falciparum [25] = experiment: Antiplasmodial activity against Plasmodium falciparum 3D7 infected in human […] cells incubated for 72 hrs; type: functional, organism-based; settings: 3D7, 72 h
[26] = target: T1, P-type sodium-transporting ATPase4 (Plasmodium falciparum (isolate 3D7), UniProt A0A143ZZK9); experiment: Inhibition of Plasmodium falciparum 3D7 ATP4
T1 sequence (A0A143ZZK9 whole entry): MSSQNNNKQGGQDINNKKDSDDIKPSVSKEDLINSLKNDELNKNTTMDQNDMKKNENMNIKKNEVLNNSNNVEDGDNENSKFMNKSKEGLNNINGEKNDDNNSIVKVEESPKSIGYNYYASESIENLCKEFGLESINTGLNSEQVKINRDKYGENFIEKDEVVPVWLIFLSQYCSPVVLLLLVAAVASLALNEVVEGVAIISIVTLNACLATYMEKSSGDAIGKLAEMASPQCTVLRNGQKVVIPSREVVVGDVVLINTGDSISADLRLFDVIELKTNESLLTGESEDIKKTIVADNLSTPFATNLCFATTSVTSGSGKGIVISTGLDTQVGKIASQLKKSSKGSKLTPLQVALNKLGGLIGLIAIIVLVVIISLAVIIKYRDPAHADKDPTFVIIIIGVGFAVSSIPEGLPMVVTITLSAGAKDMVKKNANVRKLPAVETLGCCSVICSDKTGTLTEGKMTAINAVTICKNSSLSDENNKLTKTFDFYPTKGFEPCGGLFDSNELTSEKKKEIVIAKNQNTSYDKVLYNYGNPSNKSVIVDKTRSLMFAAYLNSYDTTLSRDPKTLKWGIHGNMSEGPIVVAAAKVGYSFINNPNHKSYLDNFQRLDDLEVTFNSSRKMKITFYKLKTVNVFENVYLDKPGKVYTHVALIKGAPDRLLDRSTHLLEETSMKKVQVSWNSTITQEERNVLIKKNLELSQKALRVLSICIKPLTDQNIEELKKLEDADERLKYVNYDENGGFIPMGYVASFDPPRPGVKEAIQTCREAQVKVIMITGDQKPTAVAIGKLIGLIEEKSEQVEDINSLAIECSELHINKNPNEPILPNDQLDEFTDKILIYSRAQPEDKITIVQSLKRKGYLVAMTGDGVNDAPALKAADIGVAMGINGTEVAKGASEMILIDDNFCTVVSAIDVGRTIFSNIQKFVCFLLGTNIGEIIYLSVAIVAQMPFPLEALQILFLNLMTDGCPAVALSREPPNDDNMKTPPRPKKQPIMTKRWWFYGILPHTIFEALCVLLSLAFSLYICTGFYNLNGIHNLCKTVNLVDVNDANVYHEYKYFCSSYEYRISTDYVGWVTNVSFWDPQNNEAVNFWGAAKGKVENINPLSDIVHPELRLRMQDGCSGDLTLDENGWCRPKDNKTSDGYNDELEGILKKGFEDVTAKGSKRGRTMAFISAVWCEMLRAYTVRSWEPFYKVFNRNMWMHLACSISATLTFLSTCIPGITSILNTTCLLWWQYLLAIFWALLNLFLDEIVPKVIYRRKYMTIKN

Plasmodium falciparum [27] = experiment: Antiplasmodial activity against N-(2,6-difluorophenyl)-2-(6-(5-methyl-1,3,4-oxadiazol-2-yl)-1H-indol-1-yl)acetamide-resistant Plasmodium falciparum Dd2 harbouring ATP4 genome with 2.8 fold CNV by SYBR green staining based analysis; type: functional, organism-based
Plasmodium falciparum [28] = experiment: Antiplasmodial activity against multidrug-resistant Plasmodium falciparum Dd2 harboring plasmodium falciparum ATP4 G358S mutant by SYBR green staining based analysis; type: functional, organism-based
[29] = target: T2, P-type sodium-transporting ATPase4 (Plasmodium falciparum (isolate 3D7)) (UniProt A0A143ZZK9); experiment: Inhibition of Plasmodium falciparum 3D7 ATP4 assessed as reduction in Na+-ATPase activity at 2 uM incubated for 10 mins under high [Na+] condition in absence of KAE609
T2 sequence (whole entry): T1 sequence (A0A143ZZK9 whole entry)

Plasmodium falciparum [30] = experiment: Antiplasmodial activity against W454-resistant population 2 Plasmodium falciparum 3D7 harboring Plasmodium falciparum ATP4 L928F mutant by LDH assay; type: functional, organism-based
Plasmodium falciparum [31] = experiment: Antiplasmodial activity against W454-resistant population 1 Plasmodium falciparum 3D7 harboring Plasmodium falciparum ATP4 L928F mutant by LDH assay; type: functional, organism-based
HepG2 [32] = experiment: Cytotoxicity against human HepG2 cells; type: functional
[33] = target: T1, P-type sodium-transporting ATPase4; experiment: Inhibition of Plasmodium falciparum 3D7 ATP4 assessed as increase in Na+ concentration in parasite cytosol measured for 60 mins; type: subcellular
Plasmodium falciparum [34] = experiment: Antimalarial activity against synchronized-ring stage Plasmodium falciparum 3D7 assessed as reduction in parasitemia at 10 times EC50 measured at 72 hrs post-treatment by LDH assay; type: functional, organism-based
In short: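 Parasite reduction ratio assay in P. falciparum 3D7 with an LDH read-out. Means and SDs were taken from three replicate experiments.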

Plasmodium falciparum [35] = experiment: Antiplasmodial activity against W454-resistant population 3 Plasmodium falciparum 3D7 harboring Plasmodium falciparum ATP4 L928F mutant by LDH assay; type: functional, organism-based
[36] = target: T2, P-type sodium-transporting ATPase4 (Plasmodium falciparum (isolate 3D7)); experiment: Inhibition of Plasmodium falciparum 3D7 ATP4 assessed as increase in Na+ concentration in parasite cytosol upto 1000 nM measured for 60 mins; type: subcellular
Plasmodium falciparum [37] = experiment: Antimalarial activity against trophozoite stage Plasmodium falciparum 3D7 assessed as reduction in parasitemia at 10 times EC50 incubated for 24 hrs by SYBR Green dye based analysis; type: functional, organism-based

Compound | pEC50 (Plasmodium falciparum [1]) | intrinsic clearance (CLint) [2] [µL/min/mg] | pEC50 (Plasmodium falciparum [4]) | pEC50 (Plasmodium falciparum [5]) | intrinsic clearance (CLint) [7] [uL/min/10^6 cells] | pEC50 (Plasmodium falciparum [8]) | CC50 (HepG2 [10]) [nM] | logD [11] | pEC50 (Plasmodium falciparum [12]) | pEC50 (Plasmodium falciparum [14]) | pEC50 (Plasmodium falciparum [15]) | pEC50 (Plasmodium falciparum [17]) | solubility kinetic [18] [µM] | pEC50 (Plasmodium knowlesi) | Activity (Plasmodium falciparum [22]) | pEC50 (Plasmodium falciparum [23]) | pEC50 (Plasmodium falciparum [24]) | pEC50 (Plasmodium falciparum [25]) | pEC50 (Plasmodium falciparum [27]) | pEC50 (Plasmodium falciparum [28]) | other results
COc1cc(NC(=O)Cn2ccc3ccc(-c4nnc(C)o4)cc32)cc(OC)c1OC | 5.47 | 42 | 7.14 | 6.78 | 8.9 | 7.11 | > 40000 | 2.7 | 7.00 | 6.91 | 5.82 | 6.70 | 5.1 (≈ 2.15 µg/mL) | 6.71 |  |  |  |  |  |  | Activity (Plasmodium falciparum [3]): inactive; Activity (Plasmodium falciparum [6]): inactive; Activity (Plasmodium falciparum [9]): inactive; Activity (Plasmodium falciparum [13]): inactive; intrinsic clearance (CLint) [16]: 69 µL/min/mg; Activity (Plasmodium falciparum [19]): inactive
Cc1nc(-c2ccc3ccn(CC(=O)Nc4ccccc4Cl)c3c2)no1 |  |  |  |  |  |  |  |  |  |  |  | 6.02 |  |  |  |  |  |  |  |  | CC50 at 48 h [20]: > 40000 nM
Cn1cc(-c2ccc3ccn(CC(=O)Nc4ccccc4Cl)c3c2)cn1 |  | > 462 | 6.63 | 6.28 | 91 | 6.55 | > 40000 | 3.6 | 6.41 | 6.32 |  | 6.23 | 4.1 (≈ 1.5 µg/mL) | 6.18 | Active | 6.05 | 5.60 | 6.39 | 5.94 | 5.78 | pEC50 (Plasmodium falciparum [21]): 6.10; pIC50 [26]: 6.10; inhibition [29]: Active
CCc1nnc(-c2ccc3ccn(CC(=O)Nc4cc(OC)c(OC)c(OC)c4)c3c2)o1 | 5.14 |  |  |  |  | 6.57 |  |  | 6.49 | 6.42 | 5.13 |  |  | 6.37 | Active | 6.62 | 6.62 | 6.91 | 6.54 | 5.86 | pEC50 (Plasmodium falciparum [30]): 5.70; pEC50 (Plasmodium falciparum [31]): 5.71; CC50 (HepG2 [32]): > 40000 nM; pIC50 [33]: ~6.40; Activity (Plasmodium falciparum [34]): Active; pEC50 (Plasmodium falciparum [35]): 5.74; inhibition [36]: Active; Activity (Plasmodium falciparum [37]): Active
